Reference: ChEMBL document CHEMBL2176974, “A bactericidal guanidinomethyl biaryl that alters the dynamics of bacterial FtsZ polymerization” (J Med Chem, 2012)
Substitutions are numbered along the chain they refer to. Values after ≈ are worked out from the molar mass of the structure shown. Active and inactive are the calls of the source. The rule behind the calls is not given here.

Assays:
[1] = tested on: T1, Cell division protein FtsZ (Staphylococcus aureus), P0A031 [G196A]; assay: Binding affinity to Staphylococcus aureus FtsZ G196A mutant self-polymerization at 20 ug/mL by microtiter plate-based light scattering assay
T1 sequence (whole entry): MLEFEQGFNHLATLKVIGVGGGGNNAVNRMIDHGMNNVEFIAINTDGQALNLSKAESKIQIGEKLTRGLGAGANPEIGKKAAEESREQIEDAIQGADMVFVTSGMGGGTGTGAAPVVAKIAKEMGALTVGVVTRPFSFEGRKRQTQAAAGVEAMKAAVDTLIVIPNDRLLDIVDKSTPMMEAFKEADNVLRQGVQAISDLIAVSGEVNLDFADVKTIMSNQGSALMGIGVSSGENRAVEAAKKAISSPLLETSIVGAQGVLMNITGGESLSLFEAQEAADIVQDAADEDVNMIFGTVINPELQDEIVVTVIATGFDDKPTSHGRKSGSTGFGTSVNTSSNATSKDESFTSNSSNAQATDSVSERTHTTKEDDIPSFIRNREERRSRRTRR

[2] = target: Cell division protein FtsZ (Staphylococcus aureus, UniProt P0A031, I228R); assay: Binding affinity to Staphylococcus aureus FtsZ I228R mutant expressed in Escherichia coli BL21 (DE3) at 25 degC by fluorescence anisotropy assay
Outline: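 Purified SaFtsZ mutant protein (0–25 μM) mixed with 5 μM compound in 50 mM Tris·HCl pH 7.4, 50 mM KCl, 2 mM magnesium acetate. After 5 min at 25 °C, steady-state fluorescence anisotropy read at excitation 245 / emission 318 nm, G-factor corrected, triplicate. Kd from nonlinear least-squares fit.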

Enterococcus faecalis [3] = assay: Binding affinity to Enterococcus faecalis FtsZ at 40 um by fluorescence anisotropy BoGTPgammaS competition assay
Outline: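 Competition with fluorescent BoGTPγS. BoGTPγS (1 μM final) was mixed with 5 μM FtsZ and compound or unlabeled GTP at 0–40 μM. Buffer was 50 mM Tris·HCl pH 7.4, 50 mM KCl, 2 mM magnesium acetate. After 5 min at 25 °C, anisotropy was read at excitation 488 nm and emission 510 nm, in triplicate and averaged.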

[4] = tested on: T2, Cell division protein FtsZ (Staphylococcus aureus), P0A031 [E185A]; assay: Binding affinity to Staphylococcus aureus FtsZ E185A mutant self-polymerization at 10 ug/mL by microtiter plate-based light scattering assay
T2 sequence (whole entry): T1 sequence (whole entry) with E185A, A196G

Staphylococcus aureus [5] = assay: Antimicrobial activity against methicillin-resistant Staphylococcus aureus Mu3 incubated for 24 hrs by broth microdilution method; format: functional; conditions: Mu3, 24 h
[6] = target: T3, Cell division protein FtsZ (Staphylococcus aureus) (UniProt P0A031); assay: Stimulation of Staphylococcus aureus FtsZ self-polymerization by microtiter plate-based light scattering assay
T3 sequence (whole entry): T1 sequence (whole entry) with A196G

[7] = Binding affinity to Enterococcus faecalis FtsZ at 25 degC by fluorescence anisotropy assay; conditions: read-out: Kd
Enterococcus faecalis [8] = assay: Stimulation of Enterococcus faecalis FtsZ self-polymerization by microtiter plate-based light scattering assay
[9] = Selectivity index, ratio of Kd for Enterococcus faecalis FtsZ to Kd for Staphylococcus aureus FtsZ
Outline: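 Buffer was 50 mM Tris·HCl pH 7.4, 50 mM KCl, 2 mM magnesium acetate. Kd came from nonlinear least-squares fits, and the index is the ratio of the two Kd values.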

Staphylococcus aureus [10] = assay: Potency index, ratio of erythromycin to compound bactericidal effect in methicillin-sensitive Staphylococcus aureus 8325-4 at 8 times MIC by time kill study; format: functional
[11] = target: T4, Cell division protein FtsZ (Escherichia coli K-12) (UniProt P0A9A6); assay: Stimulation of Escherichia coli FtsZ self-polymerization by microtiter plate-based light scattering assay
T4 sequence (whole entry): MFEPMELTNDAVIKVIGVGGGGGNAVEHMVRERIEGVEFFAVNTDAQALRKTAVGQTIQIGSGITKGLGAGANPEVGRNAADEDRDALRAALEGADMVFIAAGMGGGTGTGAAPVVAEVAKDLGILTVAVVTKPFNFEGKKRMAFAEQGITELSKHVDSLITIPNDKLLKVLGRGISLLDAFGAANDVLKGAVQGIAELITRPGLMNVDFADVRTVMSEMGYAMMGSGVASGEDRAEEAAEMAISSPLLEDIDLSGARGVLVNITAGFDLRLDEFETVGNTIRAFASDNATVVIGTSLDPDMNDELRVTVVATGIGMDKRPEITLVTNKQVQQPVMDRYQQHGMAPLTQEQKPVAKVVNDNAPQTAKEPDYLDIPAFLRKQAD

Staphylococcus aureus [12] = assay: Antimicrobial effect against 3x10^9 CFU/ml methicillin-sensitive Staphylococcus aureus 8325-4 at 4 to 32 times MIC assessed as incidence of colonies growth measured after 24 incubation by large inoculation approach based drug resistance detection method; format: functional, organism-based
Outline: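 Inoculum count checked on nonselective plates. Incubated at 37 °C and examined after 24 h and daily thereafter. Mutation frequency = colonies on selective plates / total bacteria plated.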

[13] = target: Cell division protein FtsZ (Staphylococcus aureus, UniProt P0A031, G196A); assay: Binding affinity to Staphylococcus aureus FtsZ G196A mutant expressed in Escherichia coli BL21 (DE3) at 25 degC by fluorescence anisotropy assay

Compound: CC(C)(C)c1ccc(-c2cccc(CNC(=N)N)c2)cc1
- Activity [1]: Active
- Kd [2]: 32.9 µM
- Activity (Enterococcus faecalis [3]): inactive
- Activity [4]: inactive
- MIC (Staphylococcus aureus [5]): 1 µg/mL (≈ 3.55 µM)
- Activity [6]: Dose-dependent effect
- Kd [7]: 21.8 µM
- Activity (Enterococcus faecalis [8]): Dose-dependent effect
- Ratio [9]: 6
- Ratio (Staphylococcus aureus [10]): >1000
- Activity [11]: Dose-dependent effect
- Activity (Staphylococcus aureus [12]): Active
- Kd [13]: 5 µM
